Shown are actives, neighbours in structure and some others; about 1.8% of the full set was active somewhere.
NPY Y1 blocker: NPY-Y1 (human) receptor antagonism; HEK293-CNG Y1 cells, membrane potential fluorescence; NPY at EC95, then isoproterenol; inhibition, % at 3.6 µM; 200,000 compounds, 1% hits; AID 1040;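 active = inhibition above the campaign mean inhibition of all tested compounds plus 3 SD, cut at about 20% in these data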;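 note: 0% = DMSO wells given NPY plus isoproterenol and 100% = isoproterenol alone without NPY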
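Assay system: HEK293 cells with Y1 receptor plus CNG channel | Probe or stimulus: NPY (25 nM), isoproterenol (1 µM), Ro 20-1724 (25 µM) | Timing: Compound incubation 1 h at room temperature, readout 45 min post-stimulation | Measured by: Membrane-potential fluorescent dye readout | Benchmarks: High control isoproterenol alone, low control NPY with isoproterenol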
NPY2 pot ag: potentiators or agonists of human neuropeptide Y receptor Y2. activation, % at 3.6 µM. 220,000 compounds, 0.45% hits. P49146. cells expressing NPY-Y2, potentiator/agonist read-out. AID 1359; in the data active = activation above about 27%;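 note: cells stimulated with NPY near EC25 plus isoproterenol at EC100; 0% = vehicle plus submaximal agonist and 100% = vehicle plus saturating agonist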
Target sequence (P49146 whole entry, looked up): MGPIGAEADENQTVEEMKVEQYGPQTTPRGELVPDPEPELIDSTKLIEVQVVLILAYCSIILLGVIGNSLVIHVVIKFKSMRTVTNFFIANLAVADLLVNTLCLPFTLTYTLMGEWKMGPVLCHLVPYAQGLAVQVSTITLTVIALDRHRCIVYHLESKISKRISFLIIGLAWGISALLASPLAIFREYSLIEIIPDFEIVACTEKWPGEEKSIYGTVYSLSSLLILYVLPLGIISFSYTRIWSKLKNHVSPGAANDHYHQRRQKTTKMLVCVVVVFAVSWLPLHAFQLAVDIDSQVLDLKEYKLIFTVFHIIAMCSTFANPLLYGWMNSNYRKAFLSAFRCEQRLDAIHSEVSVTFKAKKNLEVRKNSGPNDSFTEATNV
NPY Y2 blocker: NPY-Y2 (human) receptor antagonism. NPY-Y2 expressing cells, antagonist mode. inhibition, % at 2.7 µM. AID 793. P49146. 140,000 compounds, 0.99% hits; in the data active = inhibition above about 17%;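 note: 0% = vehicle with agonist challenge and 100% = reference antagonist with challenge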
NPY-Y1 PAM-ag: potentiates or activates human NPY-Y1 receptor. P25929. NPY-Y1 expressing cells, potentiator/agonist activation. activation, % at 3.6 µM. 220,000 compounds, 0.37% hits; in the data active = activation above about 33%, passing the limit was not always enough;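 note: cells stimulated with NPY at EC10 then isoproterenol at EC100; 0% = low agonist plus stimulus and 100% = saturating agonist plus stimulus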
NPY-Y1 confirm: human NPY-Y1 potentiation or agonism, confirmation; shares compounds with NPY-Y1 PAM-ag; cell-based NPY-Y1 potentiator/agonist assay; activation, % at 3.6 µM; 280 compounds, 20% hits; AID 1546; in the data active = activation above about 45%;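 note: cells challenged with NPY at its EC10 plus isoproterenol stimulus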
NPY-Y2 counter: NPY-Y2 potentiation or agonism as NPY-Y1 counter-screen. shares compounds with NPY-Y1 PAM-ag. activation, % at 3.6 µM. HEK293-CNG cells, membrane-potential fluorescence (FLIPR), 1536-well. 280 compounds, 20% hits; in the data active = activation above about 33%
NPY-Y1 agonist: activates human NPY-Y1, counter-screen for NPY-Y1 potentiators | shares compounds with NPY-Y1 PAM-ag | HEK293 Y1-CNGC, membrane potential fluorescence, agonist mode | activation, % at 3.6 µM | 280 compounds, 50% hits | AID 1697;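 active = percent activation above the mean of DMSO-only control wells plus 3 SD of those wells, cut at about 18% in these data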;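 note: cells challenged with isoproterenol plus Ro 20-1724 with no NPY in test wells; Y1 agonism lowers isoproterenol-driven cAMP and reduces probe fluorescence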
NPY-Y2 agonist: activates human NPY-Y2, counter-screen for NPY-Y1 hits | shares compounds with NPY-Y1 PAM-ag | HEK293 Y2-CNGC, membrane potential fluorescence, agonist mode | activation, % at 3.6 µM | 280 compounds, 67% hits | AID 1698;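 active = activation above the solvent-only control wells' mean plus 3 SD, cut at about 11% in these data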;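 note: 0% = DMSO with isoproterenol and 100% = 40 nM NPY maximal response; agonism lowers cAMP so well fluorescence drops in active wells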
CNGC inh 2: counter-screen for NPY-Y1 potentiators or agonists: CNG channel inhibitors; shares compounds with NPY-Y1 PAM-ag; HEK293-CNG parental, isoproterenol cAMP, membrane potential fluorescence; inhibition, % at 3.6 µM; 280 compounds, 42% hits;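 active = inhibition above the mean of stimulated solvent-only control wells plus 3 SD, cut at about 22% in these data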;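 note: 0% = isoproterenol-stimulated DMSO wells and 100% = unstimulated DMSO wells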
Active calls of the source: *; . = not tested or not shown.

SMILES	NPY Y1 blocker	NPY2 pot ag	NPY Y2 blocker	NPY-Y1 PAM-ag	NPY-Y1 confirm	NPY-Y2 counter	NPY-Y1 agonist	NPY-Y2 agonist	CNGC inh 2
COc1ccccc1Oc1ccc2c(c1)C(=O)N(c1cccc3ncccc13)C2=O	-1	24	1	43*	1	12	1	-5	-13
COc1cc2c(cc1NC(=O)CN1C(=O)NC3(CCc4ccccc43)C1=O)oc1ccccc12 (stereo not given)	-7	19	-2	35*	62*	39*	37*	44*	45*
COc1ccc(OCc2nc(-c3ccc(F)c(F)c3)cs2)cc1	.	-18	.	-25	.	.	.	.	.
Oc1ccccc1-c1nc2c3ccccc3c3ccccc3c2[nH]1	.	30	.	50*	36	28	37*	34*	39*
Cc1[nH]c2ccccc2c1N=Nc1ccc(F)cc1	-7	19	.	39*	40	28	33*	30*	26*
O=C(CSc1ccccn1)Nc1nc2ccc(Br)cc2s1	-6	4	2	10	.	.	.	.	.
COc1ccc(S(=O)(=O)Nc2ccccc2C(=O)Nc2nc(-c3ccc(F)cc3)cs2)cc1OC	-5	32	4	39*	-16	9	-12	7	-5
CCc1ccc2c(c1)C(c1ccc([N+](=O)[O-])cc1)=NNC(c1ccc(Br)cc1)=N2	5	11	0	-7	.	.	.	.	.
O=C1N(C2CCCC2)C[C@@H]2C[C@@H](c3cn[nH]c3-c3ccc(Cl)cc3)N3CCC[C@@]123	-7	4	.	39*	49*	25	32*	31*	42*
CCS(=O)(=O)Nc1ccc(-c2nnc(SCC(=O)OC)o2)cc1	-9	24	2	26	.	.	.	.	.
N#Cc1c(-c2ccccc2)c(-c2ccccc2)nn(CC(=O)NNC(=O)Nc2ccc(Cl)c(Cl)c2)c1=O	-10	5	-1	38*	43	28	34*	32*	32*
Brc1cc(Cc2nnc(-c3ccccc3)o2)c(Br)s1	.	12	.	16	.	.	.	.	.
Cc1cccc(-c2noc(CCC(=O)NCc3ccccc3)n2)c1	8	-25	11	-46	.	.	.	.	.
Cn1c(CSCc2ccc(Cl)cc2Cl)n[nH]c1=S	0	-16	.	65*	-3	2	0	7	-9
COCCNS(=O)(=O)c1ccc(OCC(=O)OC)c(Cl)c1	2	1	2	-6	.	.	.	.	.
CC(C)Cn1nnc2c(=O)oc3ccccc3c21	1	14	0	60*	38	24	25*	23*	22*
Cc1nn(C)c(Cl)c1S(=O)(=O)N1CCC(CO)(CCc2ccccc2)CC1	15	-4	.	8	.	.	.	.	.
COc1cc(=O)n(C)c2ccccc12	3	0	2	50*	-7	-4	-7	9	9
O=C(c1cc(-c2cccc(O)c2)on1)N1CCN(C(c2ccccc2)c2ccccc2)CC1	8	-6	1	32*	32	5	18*	16*	7
COCCOC(=O)C1=C(C)NC(=O)NC1c1ccc(-c2cc(Cl)ccc2Cl)o1 (stereo not given)	-10	-22	.	2	.	.	.	.	.
COc1ccc(CNCC(=O)Nc2cccc(S(N)(=O)=O)c2)cc1	0	6	.	-8	.	.	.	.	.
c1ccc2c(N3CCOCC3)nc(-c3ccncc3)nc2c1	-1	14	2	7	.	.	.	.	.
O=C(CSc1nc(-c2ccc(F)cc2)cc(C(F)(F)F)n1)NCc1ccco1	0	-14	6	1	.	.	.	.	.
Cc1cccc(N(CC(=O)N/N=C/c2cc([N+](=O)[O-])ccc2Cl)S(C)(=O)=O)c1C	6	-7	0	11	.	.	.	.	.
O=C(COC(=O)c1cnccn1)NCc1ccc2c(c1)OCO2	3	0	.	9	.	.	.	.	.
SMILES	NPY Y1 blocker	NPY2 pot ag	NPY Y2 blocker	NPY-Y1 PAM-ag	NPY-Y1 confirm	NPY-Y2 counter	NPY-Y1 agonist	NPY-Y2 agonist	CNGC inh 2
CCOC(=O)c1c(C)n(C)c2ccc(OCC(O)CN3CCN(C)CC3)cc12 (stereo not given)	-3	1	3	-13	.	.	.	.	.
CCN(CC)C(=O)c1ccccc1NC(=O)CN1C(=O)c2ccccc2C1=O	2	0	.	11	.	.	.	.	.
COC(=O)c1cc(C(=O)c2ccc(Cl)cc2)n2c(=O)/c(=C\N(C)C)sc12	-9	16	.	35*	14	12	19*	12*	11
COC(=O)COc1ccc(S(=O)(=O)NCCC2=CCCCC2)cc1Cl	1	20	5	56*	57*	31	52*	39*	49*
CCCN1C(=O)/C(=C/c2ccc(OCC(=O)OCC)cc2)NC1=S	-7	22	.	78*	122*	101*	110*	105*	100*
NNC(=S)Nc1c(Br)cc(F)cc1Br	.	-23	.	-10	.	.	.	.	.
O=C(Nc1ccc(Cl)c(Cl)c1)N1N=CCC1c1ccccc1 (stereo not given)	11	-16	.	-3	.	.	.	.	.
COC(=O)c1ccc(C2C(Oc3ccc(OC)cc3)C(=O)N2CCc2ccc(OC)c(OC)c2)cc1 (stereo not given)	11	3	3	-15	.	.	.	.	.
CN(CC(O)COc1ccccc1F)C1CCCCC1 (stereo not given)	4	-3	.	-13	.	.	.	.	.
CN(C)CCNC(=O)c1ccc(Sc2ccc(Br)cc2)c([N+](=O)[O-])c1	-5	14	.	39*	43	33*	26*	40*	30*
C(=Nc1ccc(Nc2ccccc2)cc1)c1ccc2ccccc2c1	-8	22	4	46*	-14	-9	3	0	-1
COC(=O)c1ccc(C)c(NC(=O)CCc2ccc(OC)cc2)c1	2	8	7	105*	-3	-4	-10	-12	-8
Cc1cc(C)n(-c2cc(N3CCN(C(=O)c4cccc(F)c4)CC3)ccc2[N+](=O)[O-])n1	-5	15	2	6	.	.	.	.	.
O=C(COC(=O)c1ccc(NS(=O)(=O)c2cccs2)cc1O)Nc1nc2ccccc2s1	-3	22	.	43*	35	24	38*	25*	22*
COc1ccnc(-n2cccc2C#N)c1C#N	0	-10	.	5	.	.	.	.	.
Cn1c(C(=O)N(Cc2ccccc2)Cc2ccccn2)cc2sccc21	-1	12	11	16	.	.	.	.	.
CCCCC(NC(C)=O)c1nc2ccccc2n1CCCC (stereo not given)	-6	6	4	0	.	.	.	.	.
O=[N+]([O-])c1cc(S(=O)(=O)N2CCCCCC2)ccc1Cl	-2	31	.	41*	16	22	16	22*	56*
COCCN1C(=O)c2cc(C(=O)Nc3ccc(OC)c(OC)c3)ccc2C1Nc1ccc(OC)c(OC)c1 (stereo not given)	1	-6	.	-12	.	.	.	.	.
CCOc1c(OC(C)=O)ccc(/C=C/c2ccc3cccc(OC(C)=O)c3n2)c1[N+](=O)[O-]	-12	24	0	22	.	.	.	.	.
S=C1NCN(CCc2ccccc2)CN1Cc1ccccc1	.	-7	.	2	.	.	.	.	.
NS(=O)(=O)c1cc(C(=O)NCCc2ccccn2)ccc1Cl	.	-2	.	96*	6	-1	-5	-4	3

Screening results from PubChem BioAssay.
